# The list is not random: actives were taken first. Their share in the collection is about 2.4%.
# L929 necroptosis: L929 zVAD cell death inhibition. L929 zVAD necroptosis rescue, ATP luminescence, 24 h; with zVAD 60 µM. viability rescue, % at 10 µM. 220,000 tested, 0.38% active;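 active means activation, scaled between plate controls, above about 75%, limit read from the data; inactive means activation under that limit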;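 further: 0% = zVAD with DMSO and 100% = DMSO alone without zVAD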
# Dynein transport: blocks dynein driven cargo transport along microtubules. 3617.4 mouse cells, GR-EGFP nuclear translocation imaging; test concentration mostly 20 µM; stimulated with dexamethasone, 1 µM; hits give low values. z-score, hits read low. 220,000 tested, 0.47% active;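 active means plate z-score of nuclear minus cytoplasmic receptor signal below a set negative limit, without overly bright fluorescence or cell loss, cut at about -3.5 in these data, passing the limit was not always enough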;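 further: z-score of nuclear minus cytoplasmic ring GR-EGFP intensity difference per well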
#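 Buffer or medium: tet-free, stripped-serum medium; Also added: dexamethasone, 1.0 µM final; Technique: high-content fluorescence imaging after fixation; Times: 48 h induction, 1 h compound, 30 min dex at 37 °C; Read-out: per-cell GR-EGFP intensity, nucleus versus surrounding cytoplasmic ring, well-averaged.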
# TNF death inh: TNF-alpha cell death inhibition in Jurkat FADD-/- cells; 220,000 tested, 0.068% active; activation (protection from cell death), % at 10 µM; Jurkat FADD-/- TNF necroptosis rescue, ATP luminescence, 24 h; 0 = TNF only, 100 = no-TNF cells; AID 463075;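 active means activation, meaning protection from cell death, of at least 50% relative to plate controls; inactive means activation below 50%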;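 further: necroptosis triggered by 40 ng/mL TNF-alpha added together with compound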
# Autophagy HCS: alters autophagy in cells. MEF GFP-LC3 puncta imaging; test concentration mostly 10 µM. calls only at 10 µM (by protocol). 190,000 tested, 0.98% active;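 active means percentage of spot-positive cells more than 3 SD above its plate mean, without a fluorescence outlier flag or 80% toxicity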;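 further: spot-positive cell cutoff set from DMSO-treated cells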
# Hck Nef HTS: blocks Nef-activated human Hck kinase | inhibition, % at 20 µM | P08631 | 220,000 tested, 0.68% active | Recombinant Hck-YEEI plus Nef, Z-Lyte FRET kinase assay;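 active means Hck-Nef kinase inhibition above about 50%, limit read from the data; inactive means inhibition below that limit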;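 further: 0% = DMSO with Hck plus Nef and 100% = Hck alone without Nef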
# Target sequence (P08631 whole entry, looked up): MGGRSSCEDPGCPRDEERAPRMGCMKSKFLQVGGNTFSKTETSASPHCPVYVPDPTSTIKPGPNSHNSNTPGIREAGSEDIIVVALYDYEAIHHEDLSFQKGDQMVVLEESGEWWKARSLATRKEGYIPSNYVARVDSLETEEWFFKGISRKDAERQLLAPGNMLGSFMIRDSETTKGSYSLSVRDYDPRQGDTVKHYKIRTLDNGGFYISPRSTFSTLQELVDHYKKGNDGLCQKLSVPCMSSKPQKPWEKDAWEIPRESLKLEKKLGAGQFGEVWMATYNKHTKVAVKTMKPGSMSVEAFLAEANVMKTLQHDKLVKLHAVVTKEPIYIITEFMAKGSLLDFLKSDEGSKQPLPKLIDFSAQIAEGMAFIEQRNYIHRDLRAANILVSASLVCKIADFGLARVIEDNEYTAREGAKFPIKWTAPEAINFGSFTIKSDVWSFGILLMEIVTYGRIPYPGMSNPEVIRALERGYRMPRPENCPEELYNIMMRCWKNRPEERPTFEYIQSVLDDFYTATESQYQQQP
# MDM2 E3 inh: blocks human Mdm2 ubiquitin ligase activity; Q00987; cell-based MDM2 ubiquitination luciferase reporter, 2 h; 0 = plate control, 100 = twice control, blank-subtracted; signal enhancement, % at 5 µM; 210,000 tested, 0.11% active; AID 1230;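 active means signal enhancement of 30% or more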;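 further: luminescence tracks abundance of the self-degrading MDM2-luciferase fusion protein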
#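 Assay system: mammalian cells stably expressing self-ubiquitinating, self-degrading MDM2 E3–luciferase fusion. Quantity: 2000 cells in each well. Medium: DMEM culture medium. Compound dosing: single-point 5 µM. Timing: cell settling 4 h, compound treatment 2 h, both 37 °C. Technique: luciferase luminescence. Read-out basis: percent signal gain over controls, blank-subtracted. Benchmarks: plate controls and plate blanks.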
# Hck-Nef confirm: confirmation of Hck-Nef kinase inhibitors | shares compounds with Hck Nef HTS | Recombinant Hck-YEEI:Nef, Z-Lyte FRET kinase assay | calls only at 10 µM | 1,300 tested, 28% active;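 active means average inhibition of at least 50%, with Z-scores no higher than 3 in both the phospho-tyrosine peptide and fluorescence counterscreens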
# An asterisk follows results filed as active; i = inactive; . = not tested or not shown; + = active, no number.
SMILES,L929 necroptosis,Dynein transport,TNF death inh,Autophagy HCS,Hck Nef HTS,MDM2 E3 inh,Hck-Nef confirm
COC(=O)C1=C(Nc2cc(Cl)cc(Cl)c2)CSC1,0.1,-0.547,-0.6,.,20.3,-21.0,.
Cc1ccc(N=C2NC(=O)/C(=C/C=C/c3ccco3)S2)cc1,0.9,0.21,-0.5,i,96.6*,-7.0,i
COc1cc(NC(=O)COc2ccc(-n3ccnc3)cc2)cc(OC)c1,72.8,0.32,-1.0,i,18.6,2.4,.
O=C(Nc1ccc(Oc2cccc(C(F)(F)F)c2)nc1)c1cccs1,5.9,0.138,-5.3,.,-16.6,-3.6,.
COc1ccc(N(CC(=O)O)S(=O)(=O)c2ccc(C)cc2)cc1Cl,28.3,-0.471,0.1,i,20.7,-4.6,.
O=C(c1ccco1)N1CCN(C(=O)c2nn3cccnc3c2Cl)CC1,0.7,-0.0833,-0.4,i,0.5,-1.6,.
Cc1ccc(NC(=O)Nc2cnccn2)cc1C,50.8,-0.517,0.2,.,18.0,-12.1,.
O=C(NCC1CCCO1)c1cncc(Br)c1 (configuration not stated),-0.9,0.944,0.3,i,-16.8,0.0,.
O=C(O)c1ccc(N2C(=O)/C(=C/c3ccc(-c4ccc([N+](=O)[O-])cc4)o3)C=C2c2ccccc2)cc1,3.6,-1.5,-13.4,i,72.1*,0.1,+
CN(C)S(=O)(=O)c1cccc(NC(=O)COC(=O)CNC(=O)c2cccc([N+](=O)[O-])c2)c1,1.1,-0.825,0.9,.,13.9,.,.
CCN(CC)C(=O)Cc1c(O)c2ccccc2[nH]c1=O,0.0,-0.661,2.0,.,55.8*,-2.5,+
Cc1[nH]c2ccc(-c3nnc(SCC(=O)c4ccc(F)cc4)o3)cc2c1C,1.9,-0.462,0.8,i,0.5,-19.9,.
Cc1ccc(O)c(-c2cc(-c3ccccc3C)[nH]n2)c1,1.4,-1.27,-6.0,i,51.7*,-21.2,+
COc1ccccc1C(=O)NNC(=O)C(=O)NC(C)C,3.1,-1.7,0.1,i,59.3*,-2.9,i
Cc1ccc(NC(=O)COC(=O)/C=C/c2ccc(Br)o2)cc1S(=O)(=O)N(C)C,27.2,-0.683,0.6,i,53.1*,-3.5,i
O=C(O)CCCN1C(=O)/C(=C/C=C/c2ccco2)SC1=S,-1.3,0.667,-2.5,.,83.5*,-37.7,i
COc1ccc(Nc2ncccc2C(=O)Nc2ccccc2)cc1,7.6,0.204,1.7,+,0.5,-12.0,.
O=C(O)C(Cc1ccccc1)N1C(=O)/C(=C/C=C/c2ccco2)SC1=S (configuration not stated),-1.1,-0.0718,-2.6,.,91.8*,-2.8,+
O=C(NCc1ccco1)c1ccccc1Nc1ccc(F)cc1,-0.5,-0.639,-2.1,i,6.6,-10.6,.
CCOC(=O)c1cc(C(=O)Nc2ccc(C)c(F)c2)nn1C,0.4,-0.476,-2.1,i,106.1*,-9.1,i
COc1ccc2c(Cl)c(C(=O)NCCCn3ccnc3)sc2c1Cl,1.6,0.217,-0.8,i,1.3,-4.7,.
Cc1cccn2c(=O)c3cc(C(=O)NCc4ccco4)c(=N)n(CCOCCO)c3nc12,-0.3,-0.866,-1.9,i,74.7*,-15.6,i
O=C(Nc1c[nH]c(=O)[nH]c1=O)c1ccc2c(c1)C(=O)N(c1cccc([N+](=O)[O-])c1)C2=O,0.3,1.33,0.7,.,93.6*,.,+
O=C(Nc1nccs1)c1cccc(N2C(=O)c3cccc4c([N+](=O)[O-])ccc(c34)C2=O)c1,36.1,0.459,-15.2,i,51.9*,-5.1,+
O=C(NN1C(=O)/C(=C/C=C/c2ccco2)SC1=S)c1ccccc1O,-0.4,-1.4,-4.9,.,82.6*,-7.7,+
SMILES,L929 necroptosis,Dynein transport,TNF death inh,Autophagy HCS,Hck Nef HTS,MDM2 E3 inh,Hck-Nef confirm
Fc1ccc(-n2ncc3c(SCc4cccnc4)ncnc32)cc1,4.4,0.865,-1.9,i,4.0,-14.8,.
COc1cccc(-n2c(C)c3c(OC)cccc(=O)c3c2C)c1,65.7,-0.208,-0.8,i,50.9*,-3.6,i
Cc1ccccc1/C=N/Nc1ncnc2nc[nH]c12,0.6,0.249,-11.4,.,74.8*,-4.4,+
Cc1cc(C)c(C)c(C(=O)CSc2nnc(-c3ccc4[nH]c(C)c(C)c4c3)o2)c1C,-0.6,0.167,-4.3,+,24.4,-6.5,.
CCc1ccc2nc3sc(C(=O)N4CCc5ccccc54)c(N)c3cc2c1,0.3,-2.34,1.0,+,5.7,-18.9,.
N=c1c(C(=O)NCc2ccc(F)cc2)cc2c(=O)n3ccccc3nc2n1CC1CCCO1 (configuration not stated),-1.2,3.06,-3.2,i,145.4*,-24.3,.
CN(C)CCCNCC(=O)NN(c1ccccc1)c1ccccc1,0.7,1.6,2.1,.,11.5,.,.
Cc1ccc(C(=O)NNC(=O)C2CCCN(c3ncccn3)C2)cc1 (configuration not stated),-0.2,-0.712,-3.5,i,-0.7,-23.5,.
Clc1cccc(/C=N\Nc2nccs2)c1,1.5,0.321,1.7,i,5.9,-15.2,.
Cc1nc(N2CCCCC2)c(C#N)c(C)c1[N+](=O)[O-],-0.8,-0.0318,0.2,i,20.4,-6.2,.
Cc1ccc(/C=C2\SC(=S)N(CC(=O)Nc3ncc(Cc4ccccc4Cl)s3)C2=O)cc1,0.1,-0.263,-3.0,i,3.9,-14.5,.
Fc1ccc(/C=N/Nc2ncnc3nc[nH]c23)cc1F,.,1.16,-11.0,i,67.5*,.,+
Nc1nnc(SCCOc2ccc(Br)cc2)s1,0.3,0.399,-7.0,i,3.1,-6.6,.
Cc1cccc(C)c1NC(=O)NC1(C(=O)N2CCOCC2)CCCCC1,2.7,0.292,-0.4,i,27.4,-13.2,.
CCc1ccc(Nc2ncnc3nc[nH]c23)cc1,0.6,0.177,-4.2,.,63.2*,-21.2,+
O=C1CCC(=O)N1CCC(c1ccc(F)cc1)c1ccco1 (configuration not stated),-0.1,-2.22,1.9,i,2.0,-7.8,.
O=C(Nc1ccc(N2CCN(C(=O)c3ccc(Cl)cc3)CC2)cc1)c1ccc2c(c1)OCCO2,-1.2,2.18,-16.9,i,-1.0,-8.9,.
Cc1cccc(N=C2NC(=O)/C(=C/C=C/c3ccco3)S2)c1C,-0.6,-0.745,-2.8,i,73.5*,-12.1,i
Cc1nc(CN(C)Cc2nc(Cc3ccccc3Cl)no2)cs1,1.9,-1.11,0.8,i,21.1,5.8,.

# Screening results as filed in PubChem BioAssay.
